Publication PMC4651729 (ACS chemical neuroscience, 2015)
Entries after “also recorded” stand apart in the source; their conditions may differ. Marks after values point to notes of the source that are not given here.

Columns and labels:
[1] = target: mouse MOR-1 (Mus musculus, UniProt P42866); experiment: [125I]BNtxA competition binding, CHO cell membranes, MOR-1; details: for fold higher MOR-1 affinity than corresponding 14-OH-epoxymorphinan analog: 6 vs 19, 16 vs 1, 17 vs 20; for selectivity for MOR-1 over 6TM/E11 sites: ratio of Ki; for Ki: read-out: Ki MOR-1, [125I]BNtxA 0.1 nM, CHO membranes, mouse MOR-1
In short: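 Mouse MOR-1 clone stably expressed in CHO cells; membranes incubated 90 min at 25 °C in 50 mM potassium phosphate buffer, pH 7.4, with 5 mM MgSO4, no blockers. Filtration through glass-fibre filters, three washes with ice-cold 50 mM Tris-HCl, pH 7.4. Nonspecific binding with 8 μM levallorphan, subtracted from total. Ki by nonlinear regression. Protein measured by Lowry method.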

[2] = target: mouse KOR-1 (Mus musculus, UniProt P33534); experiment: [125I]BNtxA competition binding, CHO cell membranes, KOR-1; details: for fold higher KOR-1 affinity than corresponding 14-OH-epoxymorphinan analog: 6 vs 19, 16 vs 1, 17 vs 20; for selectivity for KOR-1 over 6TM/E11 sites: ratio of Ki; for Ki: read-out: Ki KOR-1, [125I]BNtxA 0.1 nM, CHO membranes, mouse KOR-1
In short: (§1)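 Membranes from CHO cells stably expressing the murine receptor clone, with no blockers, were incubated for 90 min at 25 °C in 50 mM potassium phosphate buffer (pH 7.4) with 5 mM MgSO4. Samples were then filtered on glass-fiber filters and washed with ice-cold 50 mM Tris-HCl (pH 7.4). Nonspecific binding was set with levallorphan 8 μM. Ki came from nonlinear regression. The 6TM/E11 comparison used mouse whole-brain membranes with CTAP, U50,488H and DPDPE, each at 200 nM.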

[3] = target: mouse DOR-1 (Mus musculus, UniProt P32300); experiment: [125I]BNtxA competition binding, CHO cell membranes, DOR-1; details: for fold higher DOR-1 affinity than corresponding 14-OH-epoxymorphinan analog: 6 vs 19, 16 vs 1, 17 vs 20; for selectivity for DOR-1 over 6TM/E11 sites: ratio of Ki; for Ki: read-out: Ki DOR-1, [125I]BNtxA 0.1 nM, CHO membranes, mouse DOR-1
In short: as §1

[4] = target: 6TM/E11 (Mus musculus, UniProt P42866); format: binding; details: for fold lower 6TM/E11 affinity than 1: compared with 1; for Ki: read-out: Ki 6TM/E11, [125I]BNtxA 0.1 nM, mouse brain, CTAP, DPDPE, U50,488 blockers at 200 nM
In short: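 Membrane homogenates of whole brain from wild-type mice. Blockers at 200 nM: CTAP for MOR-1, U50,488H for KOR-1 and DPDPE for DOR-1.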

[5] = tested on: CD1 mice; experiment: radiant heat tail flick analgesia; format: in vivo, mouse; details: for tail flick analgesia (CI), ED50 / antinociception in vivo (in words): sc; for tail flick analgesia (CI), ED50: 30 min after dosing, mice, 95% CI or ± SEM; for antinociception in vivo (in words) / fold higher analgesic potency than morphine: tail flick; for fold higher analgesic potency than morphine: systemic (sc)
[6] = tested on: CD1 mice; details: cited from earlier work
[7] = target: KOR-1 (Mus musculus, UniProt P33534); experiment: [35S]GTPγS binding assay, KOR-1; format: biochemical
[8] = tested on: mice; experiment: conditioned place preference/aversion; format: in vivo, mouse; details: 2 days; for effect of pretreatment on cocaine-conditioned place preference: 16 1 mg/kg sc 10 min prior to cocaine 10 mg/kg sc; for place conditioning response to drug alone: 16 1 mg/kg sc, morphine 10 mg/kg ip, U50,488 30 mg/kg ip, cocaine 10 mg/kg sc
[9] = target: MOR-1 (Mus musculus, UniProt P42866)
[10] = target: DOR-1 (Mus musculus, UniProt P32300)
[11] = tested on: C57BL/6J, MOR-1 KO or KOR-1 KO mice; details: C57BL/6J mice, sc
[12] = doses 30 times the antinociceptive ED50

## C=CCN1CC[C@]23c4c5ccc(O)c4O[C@H]2[C@H](NC(=O)c2cccc(I)c2)C=C[C@H]3[C@H]1C5 [Compound 17, 17-Allyl-3-hydroxy-4,5α-epoxy-7,8-en-6-β-[(3′-iodo)benzamido]-morphinan]
[1]
  fold higher MOR-1 affinity than corresponding 14-OH-epoxymorphinan analog: 6.5 fold
  selectivity for MOR-1 over 6TM/E11 sites: 23 fold
  Ki: 34 ± 6 pM
[2]
  fold higher KOR-1 affinity than corresponding 14-OH-epoxymorphinan analog: 3.6 fold
  selectivity for KOR-1 over 6TM/E11 sites: 35 fold
  Ki: 22 ± 4.3 pM
[3]
  fold higher DOR-1 affinity than corresponding 14-OH-epoxymorphinan analog: 6.7 fold
  selectivity for DOR-1 over 6TM/E11 sites: 2 fold
  Ki: 390 ± 4.1 pM
[4]
  fold lower 6TM/E11 affinity than 1: 4.9 fold
  Ki: 780 ± 100 pM
[4]; compared with 20
  fold lower 6TM/E11 affinity than 20: 3.1 fold
[5]
  tail flick analgesia (CI), ED50: 0.53 (0.45, 0.59) mg/kg
  antinociception in vivo (in words): equipotent to both 1 and 20

## CN1CC[C@]23c4c5ccc(O)c4O[C@H]2[C@H](NC(=O)c2cccc(I)c2)C=C[C@H]3[C@H]1C5 [Compound 6, 17-Methyl-3-hydroxy-4,5α-epoxy-7,8-en-6-β-[(3′-iodo)-benzamido]-morphinan]
[1]
  fold higher MOR-1 affinity than corresponding 14-OH-epoxymorphinan analog: 26 fold
  Ki: 37 ± 5.1 pM
[2]
  fold higher KOR-1 affinity than corresponding 14-OH-epoxymorphinan analog: 224 fold
  Ki: 210 ± 46 pM
[3]
  fold higher DOR-1 affinity than corresponding 14-OH-epoxymorphinan analog: 3 fold
  Ki: 880 ± 80 pM
[4]
  Ki: 27000 ± 18000 pM
[5]
  tail flick analgesia (CI), ED50: 6.31 (4.6, 8.5) mg/kg
  antinociception in vivo (in words): potent antinociception

## O=C(N[C@@H]1CC[C@@]2(O)[C@H]3Cc4ccc(O)c5c4[C@@]2(CCN3CC2CC2)[C@H]1O5)c1cccc(I)c1 [Compound 1, 3-Iodobenzoyl-β-naltrexamine, reference compound]
[1]
  Ki: 110 ± 20 pM
[2]
  Ki: 30 ± 1 pM
[3]
  Ki: 240 ± 50 pM
[4]
  Ki: 160 ± 40 pM
[5]
  tail flick analgesia (CI), ED50: 0.39 (0.15, 0.58) mg/kg
[6]; introduction
  antinociception ED50: 0.39 mg/kg

## O=C(N[C@@H]1C=C[C@H]2[C@H]3Cc4ccc(O)c5c4[C@@]2(CCN3CC2CC2)[C@H]1O5)c1cccc(I)c1 [Compound 16, 17-Cyclopropylmethyl-3-hydroxy-4,5α-epoxy-7,8-en-6-β-[(3′-iodo)benzamido]-morphinan]
[1]
  fold higher MOR-1 affinity than corresponding 14-OH-epoxymorphinan analog: 5 fold
  selectivity for MOR-1 over 6TM/E11 sites: 22 fold
  Ki: 21 ± 3.4 pM
[2]
  fold higher KOR-1 affinity than corresponding 14-OH-epoxymorphinan analog: 4.7 fold
  selectivity for KOR-1 over 6TM/E11 sites: 73 fold
  Ki: 6.4 ± 2 pM
[3]
  fold higher DOR-1 affinity than corresponding 14-OH-epoxymorphinan analog: 3 fold
  selectivity for DOR-1 over 6TM/E11 sites: 6 fold
  Ki: 80 ± 19 pM
[4]
  fold lower 6TM/E11 affinity than 1: 3 fold
  Ki: 470 ± 9 pM
[5]; CD1 mice, 16 0.5 mg/kg sc, J-113,397 30 mg/kg sc 15 min before, listed as 16 (MP1104)
  antinociception after pretreatment with NOP antagonist J-113,397: No change in the antinociceptive efiect; also recorded: insensitive
[5]; CD1 mice, 16 0.5 mg/kg sc, NTI 20 mg/kg sc 15 min before, listed as 16 (MP1104)
  antinociception after pretreatment with DOR-1 antagonist NTI: attenuated the antinociceptive effects; also recorded: partially antagonized
[5]; CD1 mice, 16 0.5 mg/kg sc, listed as 16 (MP1104)
  antinociception after pretreatment with both norBNI and NTI: fully prevented antinociception; also recorded: eliminated the antinociceptive response
[5]; CD1 mice, 16 0.5 mg/kg sc, norBNI 10 mg/kg sc 24 h before, listed as 16 (MP1104)
  antinociception after pretreatment with KOR-1 antagonist norBNI: attenuated the antinociceptive effects; also recorded: partially antagonized
[5]; CD1 mice, 16 0.5 mg/kg sc, β-FNA 40 mg/kg sc 24 h before, listed as 16 (MP1104)
  antinociception after pretreatment with MOR-1 antagonist β-FNA: did not alter anti-nociception; also recorded: insensitive
[5]
  tail flick analgesia (CI), ED50: 0.33 ± 0.09 mg/kg
[5]; listed as 16 (MP1104)
  fold higher analgesic potency than morphine: 15 fold
[5]; listed as MP1104
  fold higher analgesic potency than morphine: approximately 15 fold
[7]; [35S]GTPγS
  agonist efficacy at KOR-1 (in words): full agonist eficacy
[7]; read-out: EC50 KOR-1, [35S]GTPγS stimulation
  EC50: 27 ± 2 pM
[7]; relative to U50,488H at 100 nM
  Emax (% stimulation) KOR-1: 104 ± 2.3 % stimulation
[8]; listed as 16 (MP1104)
  effect of pretreatment on cocaine-conditioned place preference: prevented significant place preference produced by cocaine; also recorded: prevented cocaine-conditioned place preference; also recorded: abolished cocaine preference; also recorded: effectively blocked cocaine-conditioned place preference
  place conditioning response to drug alone: neither conditioned place preference nor aversion; also recorded: did not produce conditioned place preference or aversion; also recorded: produced neither preference nor aversion; also recorded: lacks rewarding and dysphoric properties
[8]; listed as MP1104
  effect of pretreatment on cocaine-conditioned place preference: prevented the reward behavior associated with cocaine
  place conditioning response to drug alone: did not cause place aversion or preference
[9]; [35S]GTPγS, listed as 16 (MP1104)
  agonist efficacy at MOR-1 (in words): full agonist eficacy; also recorded: full agonism
[9]; read-out: EC50 MOR-1, [35S]GTPγS stimulation
  EC50: 210 ± 30 pM
[9]; relative to DAMGO at 100 nM
  Emax (% stimulation) MOR-1: 103 ± 2.5 % stimulation
[10]; [35S]GTPγS
  agonist efficacy at DOR-1 (in words): full agonist eficacy
[10]; read-out: EC50 DOR-1, [35S]GTPγS stimulation
  EC50: 410 ± 110 pM
[10]; relative to DPDPE at 100 nM
  Emax (% stimulation) DOR-1: 88 ± 0.38 % stimulation
[11]
  antinociception ED50 (95% confidence interval): 0.22 (0.17–0.29) mg/kg
[12]
  seizures: not observed to produce seizures

## COC(=O)[C@H]1[C@@H](OC(=O)c2ccccc2)C[C@@H]2CC[C@H]1N2C [cocaine, reference compound]
[8]
  place conditioning response to drug alone: significant place preference

## O=C(N[C@@H]1C=C[C@H]2[C@H]3Cc4ccc(O)c5c4[C@@]2(CCN3CCc2ccccc2)[C@H]1O5)c1cccc(I)c1 [Compound 15, 17-Phenethyl-3-hydroxy-4,5α-epoxy-7,8-en-6-β-[(3′-iodo)-benzamido]-morphinan]
[1]
  selectivity for MOR-1 over 6TM/E11 sites: 159 fold
  Ki: 88 ± 28 pM
[2]
  selectivity for KOR-1 over 6TM/E11 sites: 100 fold
  Ki: 140 ± 22 pM
[3]
  selectivity for DOR-1 over 6TM/E11 sites: 108 fold
  Ki: 130 ± 32 pM
[4]
  Ki: 14000 ± 3200 pM
[5]
  tail flick analgesia (CI), ED50: 1.3 (1.03, 2.2) mg/kg
  fold higher analgesic potency than morphine: ~ 3 fold

## COc1ccc2c3c1O[C@H]1[C@H](NC(=O)c4cccc(I)c4)C=C[C@H]4[C@@H](C2)N(C)CC[C@@]341 [Compound 5, 17-Methyl-3-methoxy-4,5α-epoxy-7,8-en-6-β-[(3′-iodo)-benzamido]-morphinan]
[1]
  Ki: 1200 ± 480 pM
[2]
  Ki: 10000 ± 3500 pM
[3]
  Ki: 49000 ± 6400 pM
[4]
  Ki: 61000 ± 7700 pM
[5]
  tail flick analgesia (CI), ED50: >10 mg/kg

## CN1CC[C@]23c4c5ccc(O)c4O[C@H]2[C@@H](O)C=C[C@H]3[C@H]1C5 [morphine, reference compound]
[8]
  place conditioning response to drug alone: significant conditioned place preference
[6]
  tail flick analgesia, ED50: 4.96 ± 0.96^f mg/kg
